“Also recorded” adds a separate entry of the source.
Assays:
[1] = system: P. aeruginosa strain PA14; test: swarming assay on swarm agar plates; type: cell-based, Pseudomonas aeruginosa; settings: for swarming inhibition: data not shown; for effect on swarming: 25 μM, 16 h at 30 °C, versus DMSO-treated control
Outline: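 Test compound was added to the swarm agar at 25 μM, and P. aeruginosa PA14 was grown on these plates for 16 h at 30 °C. Swarm morphology was compared visually with plates containing DMSO as the vehicle control.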

[2] = molecular target: secreted LasB (Pseudomonas aeruginosa, UniProt Q02RJ6); test: bacterial P. aeruginosa elastase assays; type: cell-based
Chain of secreted LasB (Q02RJ6 198-498): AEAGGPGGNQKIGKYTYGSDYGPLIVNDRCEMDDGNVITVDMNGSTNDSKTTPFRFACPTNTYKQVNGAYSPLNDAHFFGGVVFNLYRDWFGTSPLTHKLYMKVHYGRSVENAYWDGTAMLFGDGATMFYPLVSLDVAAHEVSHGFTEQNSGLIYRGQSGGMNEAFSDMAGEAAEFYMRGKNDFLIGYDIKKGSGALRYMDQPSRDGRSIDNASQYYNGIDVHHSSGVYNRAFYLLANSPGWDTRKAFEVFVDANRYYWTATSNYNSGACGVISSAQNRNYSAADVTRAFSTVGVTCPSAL

[3] = stability studies in bacterial culture medium; type: physicochemical; settings: 48 h period
[4] = molecular target: LasB (Pseudomonas aeruginosa, UniProt P14756); test: LasB fluorescence assay based on a LasB-cleavable FRET peptide substrate; type: biochemical; settings: for less potent than 8a and 8b in the in vitro LasB assay: relative to 8a and 8b; for improvement in potency: relative to fragment hits 3 and 4
Chain of LasB (P14756 198-498): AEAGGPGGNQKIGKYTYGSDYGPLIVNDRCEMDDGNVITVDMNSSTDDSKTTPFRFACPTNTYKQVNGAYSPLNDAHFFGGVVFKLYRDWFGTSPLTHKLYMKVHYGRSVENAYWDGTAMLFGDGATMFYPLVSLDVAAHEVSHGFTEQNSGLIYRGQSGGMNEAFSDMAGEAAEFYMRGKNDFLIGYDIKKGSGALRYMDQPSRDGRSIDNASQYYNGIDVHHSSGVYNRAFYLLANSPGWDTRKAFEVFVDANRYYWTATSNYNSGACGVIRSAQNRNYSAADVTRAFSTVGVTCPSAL

Row | SMILES | swarming inhibition [1] | antagonism in bacterial P. aeruginosa elastase assays (secreted LasB inhibition) [2] | stability in bacterial culture medium [3] | less potent than 8a and 8b in the in vitro LasB assay [4] | effect on swarming [1] | improvement in potency [4]
1 | O=C(Cc1ccccc1)NO [Compound 1] | no swarming inhibition | no secreted LasB inhibition; also recorded: no antagonism | hydrolytic instability | ~ 5 fold |  | 
2 | Cc1c(O)c(=S)ccn1Cc1ccc(-c2ccccc2)cc1 [Compound 8b] |  |  | no detectable S-oxidation or decomposition |  | almost completely abolished swarming | ~ 30 fold
3 | O=C(Cc1cccc(F)c1)NO [Compound 2] | no swarming inhibition | no secreted LasB inhibition; also recorded: no antagonism | hydrolytic instability | ~ 5 fold |  | 
4 | Cc1c(O)c(=S)ccn1Cc1ccc(-c2ccc(F)c(F)c2)cc1 [Compound 8a] |  |  | no detectable S-oxidation or decomposition |  | almost completely abolished swarming | ~ 30 fold

Source: publication PMC3501683 (ACS medicinal chemistry letters, 2012)
